Measurements taken from ChEMBL document CHEMBL5257020, “Discovery of a 9-mer Cationic Peptide (LTX-315) as a Potential First in Class Oncolytic Peptide” (J Med Chem, 2016).
Where a SMILES comes first, the peptide text is derived from it. [ ]: non-standard residue; d: D form. Bip = N[C@@H](Cc1ccc(-c2ccccc2)cc1)C(=O)O

Columns and labels:
[1] = system: Raji; experiment: Cytotoxicity against human Raji cells assessed as inhibition of cell proliferation incubated for 4 hrs by MTS assay; assay type: functional, cell-based
Summary of the method: (§1)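 Cells grown in RPMI-1640 with 2 mM L-glutamine and 10% FBS, plated, then held 24 h at 37 °C. Adherent lines washed once in FBS-free medium. Cells exposed 4 h at 37 °C, 5% CO2 in FBS-free medium to 10 concentrations (1/4 steps, 400 μM top). 1% Triton X-100 served as positive control. MTS/PMS added for 2 h, then OD 490 nm read. IC50 from semilog curves; three independent experiments, quadruplicate wells.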

[2] = Cytotoxicity against human MINO cells assessed as inhibition of cell proliferation incubated for 4 hrs by MTS assay; assay type: functional, cell-based; summary of the method: as §1
[3] = system: KARPAS-299; experiment: Cytotoxicity against human KARPAS-299 cells assessed as inhibition of cell proliferation incubated for 4 hrs by MTS assay; assay type: functional, cell-based; details: KARPAS-299, 4 h; summary of the method: as §1
[4] = system: CCRF-CEM; experiment: Cytotoxicity against human CCRF-CEM cells assessed as inhibition of cell proliferation incubated for 4 hrs by MTS assay; assay type: functional, cell-based; summary of the method: as §1
[5] = Cytotoxicity against human MRC5 cells assessed as inhibition of cell proliferation incubated for 4 hrs by MTT assay; assay type: toxicity, cell-based
Summary of the method: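 MRC-5 human embryonic lung fibroblasts cultured in MEM with 2 mM L-glutamine and 10% FBS, without antibiotics, at 37 °C in humidified 5% CO2. Cultures were tested for mycoplasma. IC50 from three or more independent measurements, given as mean ± SD.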

[6] = Cytotoxicity against mouse AT84 cells assessed as inhibition of cell proliferation incubated for 4 hrs by MTT assay; assay type: functional, cell-based; details: AT84, 4 h
[7] = system: HL-60; experiment: Cytotoxicity against human HL-60 cells assessed as inhibition of cell proliferation incubated for 4 hrs by MTS assay; assay type: functional, cell-based; details: HL-60, 4 h; summary of the method: as §1
[8] = system: MCF7; experiment: Cytotoxicity against human MCF7 cells assessed as inhibition of cell proliferation incubated for 4 hrs by MTS assay; assay type: functional, cell-based; details: MCF7, 4 h; summary of the method: as §1
[9] = system: MCF7; experiment: Cytotoxicity against human MCF7 cells transfected with MDR1 assessed as inhibition of cell proliferation incubated for 4 hrs by MTS assay; assay type: functional, cell-based; details: MCF7, 4 h; summary of the method: as §1
[10] = system: IGROV-1; experiment: Cytotoxicity against human IGROV-1 cells assessed as inhibition of cell proliferation incubated for 4 hrs by MTS assay; assay type: functional, cell-based; details: IGROV-1, 4 h; summary of the method: as §1
[11] = system: K562; experiment: Cytotoxicity against human K562 cells assessed as inhibition of cell proliferation incubated for 4 hrs by MTS assay; assay type: functional, cell-based; details: K562, 4 h; summary of the method: as §1
[12] = system: K562; experiment: Cytotoxicity in imatinib resistant human K562 cells assessed as inhibition of cell proliferation incubated for 4 hrs by MTS assay; assay type: functional, cell-based; details: K562, 4 h
Summary of the method: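 Oncodesign panel MTS/PMS assay. Cells in RPMI-1640 + 10% FBS. After 24 h pre-plating, adherent lines washed in FBS-free medium. Cells exposed 4 h at 37 °C in FBS-free medium to 10 concentrations, 1/4 dilutions from 400 μM top. Triton X-100 (1% final) positive control. MTS/PMS added, 2 h, OD 490 nm. IC50 from semilog curves. Three independent experiments, quadruplicate wells.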

[13] = system: Daudi; experiment: Cytotoxicity against human Daudi cells assessed as inhibition of cell proliferation incubated for 4 hrs by MTS assay; assay type: functional, cell-based; summary of the method: as §1
[14] = system: U-937; experiment: Cytotoxicity against human U-937 cells assessed as inhibition of cell proliferation incubated for 4 hrs by MTS assay; assay type: functional, cell-based; details: U-937, 4 h; summary of the method: as §1
[15] = system: CEM-VLB; experiment: Cytotoxicity against human CCRF-CEM/VLB cells assessed as inhibition of cell proliferation incubated for 4 hrs by MTS assay; assay type: functional, cell-based; summary of the method: as §1
[16] = system: RPMI-8226; experiment: Cytotoxicity against human RPMI-8226 cells assessed as inhibition of cell proliferation incubated for 4 hrs by MTS assay; assay type: functional, cell-based; details: RPMI-8226, 4 h; summary of the method: as §1
[17] = system: MDA-MB-231; experiment: Cytotoxicity against human MDA-MB-231 cells assessed as inhibition of cell proliferation incubated for 4 hrs by MTS assay; assay type: functional, cell-based; details: MDA-MB-231, 4 h; summary of the method: as §1
[18] = system: MDA-MB-435S; experiment: Cytotoxicity against human MDA-MB-435S cells assessed as inhibition of cell proliferation incubated for 4 hrs by MTS assay; assay type: functional, cell-based; summary of the method: as §1
[19] = system: T47D; experiment: Cytotoxicity against human T47D cells assessed as inhibition of cell proliferation incubated for 4 hrs by MTS assay; assay type: functional, cell-based; summary of the method: as §1
[20] = system: HCT-15; experiment: Cytotoxicity against human HCT-15 cells assessed as inhibition of cell proliferation incubated for 4 hrs by MTS assay; assay type: functional, cell-based; details: HCT-15, 4 h; summary of the method: as §1
[21] = system: HT-29; experiment: Cytotoxicity against human HT-29 cells assessed as inhibition of cell proliferation incubated for 4 hrs by MTS assay; assay type: functional, cell-based; details: HT-29, 4 h; summary of the method: as §1
[22] = Cytotoxicity against human HUVEC-C cells assessed as inhibition of cell proliferation incubated for 4 hrs by MTS assay; assay type: toxicity, cell-based; summary of the method: as §1
[23] = system: 786-0; experiment: Cytotoxicity against human 786-0 cells assessed as inhibition of cell proliferation incubated for 4 hrs by MTS assay; assay type: functional, cell-based; details: 786-0, 4 h; summary of the method: as §1
[24] = system: SK-HEP1; experiment: Cytotoxicity against human SK-HEP1 cells assessed as inhibition of cell proliferation incubated for 4 hrs by MTS assay; assay type: functional, cell-based; details: SK-HEP1, 4 h; summary of the method: as §1
[25] = system: A549; experiment: Cytotoxicity against human A549 cells assessed as inhibition of cell proliferation incubated for 4 hrs by MTS assay; assay type: functional, cell-based; details: A549, 4 h; summary of the method: as §1
[26] = system: Calu-6; experiment: Cytotoxicity against human Calu-6 cells assessed as inhibition of cell proliferation incubated for 4 hrs by MTS assay; assay type: functional, cell-based; details: Calu-6, 4 h; summary of the method: as §1
[27] = Cytotoxicity against human MRC5 cells assessed as inhibition of cell proliferation incubated for 4 hrs by MTS assay; assay type: toxicity, cell-based; summary of the method: as §1
[28] = system: NCI-H460; experiment: Cytotoxicity against human NCI-H460 cells assessed as inhibition of cell proliferation incubated for 4 hrs by MTS assay; assay type: functional, cell-based; details: NCI-H460, 4 h; summary of the method: as §1
[29] = system: OVCAR-3; experiment: Cytotoxicity against human OVCAR-3 cells assessed as inhibition of cell proliferation incubated for 4 hrs by MTS assay; assay type: functional, cell-based; details: OVCAR-3, 4 h; summary of the method: as §1
[30] = system: SK-OV-3; experiment: Cytotoxicity against human SK-OV-3 cells assessed as inhibition of cell proliferation incubated for 4 hrs by MTS assay; assay type: functional, cell-based; details: SK-OV-3, 4 h; summary of the method: as §1
[31] = system: BXPC-3; experiment: Cytotoxicity against human BXPC-3 cells assessed as inhibition of cell proliferation incubated for 4 hrs by MTS assay; assay type: functional, cell-based; details: BXPC-3, 4 h; summary of the method: as §1
[32] = system: DU-145; experiment: Cytotoxicity against human DU-145 cells assessed as inhibition of cell proliferation incubated for 4 hrs by MTS assay; assay type: functional, cell-based; details: DU-145, 4 h; summary of the method: as §1
[33] = system: PC-3; experiment: Cytotoxicity against human PC-3 cells assessed as inhibition of cell proliferation incubated for 4 hrs by MTS assay; assay type: functional, cell-based; details: PC-3, 4 h; summary of the method: as §1
[34] = system: A-431; experiment: Cytotoxicity against human A-431 cells assessed as inhibition of cell proliferation incubated for 4 hrs by MTS assay; assay type: functional, cell-based; details: A-431, 4 h; summary of the method: as §1
[35] = system: Malme-3M; experiment: Cytotoxicity against human Malme-3M cells assessed as inhibition of cell proliferation incubated for 4 hrs by MTS assay; assay type: functional, cell-based; summary of the method: as §1
[36] = Cytotoxicity against human Hs 445 cells assessed as inhibition of cell proliferation incubated for 4 hrs by MTS assay; assay type: functional, cell-based; details: Hs 445, 4 h; summary of the method: as §1
[37] = Cytotoxicity against human U-87 MG cells assessed as inhibition of cell proliferation incubated for 4 hrs by MTS assay; assay type: functional, cell-based, U-87MG ATCC; summary of the method: as §1
[38] = system: COLO 205; experiment: Cytotoxicity against human COLO 205 cells assessed as inhibition of cell proliferation incubated for 4 hrs by MTS assay; assay type: functional, cell-based; details: COLO 205, 4 h; summary of the method: as §1

## NCCCC[C@H](NC(=O)[C@H](Cc1c[nH]c2ccccc12)NC(=O)[C@H](Cc1c[nH]c2ccccc12)NC(=O)[C@H](CCCCN)NC(=O)[C@H](CCCCN)NC(=O)[C@H](Cc1c[nH]c2ccccc12)NC(=O)[C@H](Cc1ccc(-c2ccccc2)cc1)NC(=O)[C@H](CCCCN)NC(=O)[C@@H](N)CCCCN)C(N)=O (H-KK[Bip]WKKWWK-NH2)
[1]
  IC50: 8.7 µM
[2]
  IC50: 5.9 µM
[3]
  IC50: 8.7 µM
[4]
  IC50: 5.3 µM
[5]
  IC50 at 4 h: 87 µM
[6]
  IC50: 11.3 µM
[7]
  IC50: 6.1 µM
[8]
  IC50: 4.6 µM
[9]
  IC50: 4.9 µM
[10]
  IC50: 14.3 µM
[11]
  IC50: 7.4 µM
[12]
  IC50: 7.6 µM
[13]
  IC50: 7.9 µM
[14]
  IC50: 2.7 µM
[15]
  IC50: 4 µM
[16]
  IC50: 4.1 µM
[17]
  IC50: 9.3 µM
[18]
  IC50: 9.8 µM
[19]
  IC50: 2.4 µM
[20]
  IC50: 10 µM
[21]
  IC50: 8.9 µM
[22]
  IC50 at 4 h: 33 µM
[23]
  IC50: 13.8 µM
[24]
  IC50: 7.9 µM
[25]
  IC50: 7.8 µM
[26]
  IC50: 4.9 µM
[27]
  IC50 at 4 h: 27.9 µM
[28]
  IC50: 8.7 µM
[29]
  IC50: 14.1 µM
[30]
  IC50: 12.6 µM
[31]
  IC50: 8.2 µM
[32]
  IC50: 8.2 µM
[33]
  IC50: 10.1 µM
[34]
  IC50: 7.1 µM
[35]
  IC50: 7.1 µM
[36]
  IC50: 2.5 µM
[37]
  IC50: 16.9 µM
[38]
  IC50: 5.7 µM
